We go through eleven molecules from PMC11480350 (Nature Communications, 2024).

One experiment relates to mouse 14-3-3γ. Put plainly: 14-3-3γ degradation, immunoblotting in HEK-293F cells. The class given is cell-based. In general terms: A western blot detects proteins with antibodies after separation by electrophoresis.
Another experiment relates to Mouse zygotes. The experiment in a line: Early embryonic development of zygotes with PKA inhibitor. The class given is cell-based. To be noted: H89 20 μM, commencing from 72 h pHCGi.
Experiment [1] deals with 14-3-3γ (UniProt P61982). Put plainly: anti-Flag. To be noted: reference: wild-type TLE6.
In experiment [2] the target is T1, 14-3-3γ (Mus musculus, UniProt P61982).
T1 sequence (P61982 1-247): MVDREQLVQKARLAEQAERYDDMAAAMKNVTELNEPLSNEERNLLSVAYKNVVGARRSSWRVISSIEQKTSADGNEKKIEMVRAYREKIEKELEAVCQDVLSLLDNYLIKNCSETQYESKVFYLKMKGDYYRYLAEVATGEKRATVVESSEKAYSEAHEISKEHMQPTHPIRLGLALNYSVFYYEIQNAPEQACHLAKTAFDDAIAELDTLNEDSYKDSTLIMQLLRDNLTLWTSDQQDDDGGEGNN
The experiment in a line: Isothermal titration calorimetry. The class given is binding. To be noted: ITC, 25 °C, pH 7.5, 3 independent experiments. Summed up:
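Mouse 14-3-3γ was expressed in E. coli as a GST fusion and purified on glutathione resin. The tag was cut with 3C protease, then the protein was polished by anion exchange and Superdex 200. TLE6 phosphopeptides were titrated into 14-3-3γ (e.g., 1.3 mM peptide into 50 μM protein). Data were corrected for dilution heat and curve-fitted for Kd. Three independent titrations, mean ± S.D.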

The next experiment has as its system SCMC. The experiment in a line: Strep pull-down of 14-3-3 paralogs. It is filed as binding, mouse. To be noted: Strep-Tactin pull-down, purified SCMC and 14-3-3 paralogs, SDS-PAGE. Summed up: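 SCMC was expressed in Sf9 cells for 60 h at 27 °C: His-MATER 1–1059, Strep-TLE6 48–581, Strep-FLOPED 1–164, Strep-FILIA 1–124 or 1–256. It was purified by Ni-NTA, anion exchange and Superose 6. GST-14-3-3 paralogs came from E. coli, were 3C-cleaved, and went through anion exchange and Superdex 200. Proteins were mixed with SCMC or buffer control and captured on Strep-Tactin at 4 °C. Washes contained 0.5% NP-40 and elution used 50 mM biotin. Read-out was SDS-PAGE/immunoblot.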

Experiment [3] addresses His-tagged 14-3-3γ (mouse) (UniProt P61982). Put plainly: ITC. (In ITC the heat of successive injections is recorded.)

Where a SMILES comes first, the peptide text is derived from it. Where no end group is shown, it is not given here. [ ]: non-standard residue; d: D form. The star is where a group is joined. pS = N[C@@H](COP(=O)(O)O)C(=O)O; Cbz = O=C(OCc1ccccc1)*

As for `C[C@@H]1C[C@@H]([C@H](O)CC2CC(=O)NC(=O)C2)C(=O)[C@@H](C)C1` [cycloheximide], the “level of exogenous mouse 14-3-3γ” value with mouse 14-3-3γ (cycloheximide 100 μg/ml) is reported as “gradually degraded”.
As for `CC(C)C[C@@H](C=O)NC(=O)[C@H](CC(C)C)NC(=O)[C@H](CC(C)C)NC(=O)OCc1ccccc1` [MG132] (Cbz-Leu-Leu-Leu-aldehyde), in the experiment on mouse 14-3-3γ (MG132 20 μM with cycloheximide 100 μg/ml), the “decrease in the protein level of 14-3-3γ” value is “effectively rescued”.
As for `O=S(=O)(NCCNC/C=C/c1ccc(Br)cc1)c1cccc2cnccc12` [H89], the “progression of early embryonic development” value in the experiment on Mouse zygotes is given as “markedly retarded”.
For TLE6 (from UniProt Q9WVB3) S209A, the “binding against the reference” value with 14-3-3γ [1] (sites S209) is reported as “weaker”.
Consider “TLE6 (217–228) pS223: phosphopeptide of TLE6 residues 217–228 carrying phosphorylated Ser223 (FLIKSP[pS]ALLDY)”, for which the “binding to 14-3-3γ (in words)” value with 14-3-3γ [2] was “cannot bind to 14-3-3γ”.
In the case of “TLE6 (203–214): wild-type TLE6 peptide, residues 203–214 (QPRHRNSLSDSA)”, the “binding to 14-3-3γ (in words)” value with 14-3-3γ [2] is “cannot bind to 14-3-3γ”.
With TLE6 (from UniProt Q9WVB3) S139A, the “binding against the reference” value in the experiment with 14-3-3γ [1] (sites S139) is “weaker”.
As for “14-3-3γ: mouse 14-3-3 paralog γ (1–247 aa)”, in the experiment on SCMC, the “binding to the SCMC” value is “most potent binding partner”.
In the case of “TLE6 (133–144): wild-type TLE6 peptide, residues 133–144 (TRRRFLSESDEL)”, the “binding to 14-3-3γ (in words)” value in the experiment with 14-3-3γ [2] was “cannot bind to 14-3-3γ”.
In the case of TRRRFL[pS]ESDEL [TLE6 (133–144) pS139 phosphopeptide], the Kd in experiment [3] came out at 55.8 µM.
The same measure, in the same setting: for QPRHRN[pS]LSDSA [TLE6 (203–214) pS209 phosphopeptide] the value was 315 µM.

One may read the Kd as the free concentration of one partner at which half of the binding sites on the other are occupied at equilibrium, for simple one-to-one binding. Read a high Kd as a looser complex.
